Compound activity (PubChem)
GSTO1 inh: inhibitors of recombinant GSTO1, primary screen, counter-screen for RBBP9 inhibitor project, biochemical, fluorescence polarization; Glutathione S-transferase omega-1 (Homo sapiens), P78417; 300,000 compounds, 1.1% hits; inhibition, % at 5.96 µM; activity-based probe fluorescence polarization;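 active = inhibition above the campaign mean inhibition plus 3 SD, cut at about 35% in these data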
Apaf-1 inh: inhibitors of human Apaf-1 apoptosome, primary screen, biochemical, DEVD-Rh110 fluorescence, uHTS. Apoptotic protease-activating factor 1 (Homo sapiens), O14727. reconstituted apoptosome caspase-3 activity. inhibition, % at 20 µM. 330,000 compounds, 0.71% hits. AID 489030, 2010; active = inhibition of at least 40% at 20 µM
Target sequence (O14727 whole entry, looked up): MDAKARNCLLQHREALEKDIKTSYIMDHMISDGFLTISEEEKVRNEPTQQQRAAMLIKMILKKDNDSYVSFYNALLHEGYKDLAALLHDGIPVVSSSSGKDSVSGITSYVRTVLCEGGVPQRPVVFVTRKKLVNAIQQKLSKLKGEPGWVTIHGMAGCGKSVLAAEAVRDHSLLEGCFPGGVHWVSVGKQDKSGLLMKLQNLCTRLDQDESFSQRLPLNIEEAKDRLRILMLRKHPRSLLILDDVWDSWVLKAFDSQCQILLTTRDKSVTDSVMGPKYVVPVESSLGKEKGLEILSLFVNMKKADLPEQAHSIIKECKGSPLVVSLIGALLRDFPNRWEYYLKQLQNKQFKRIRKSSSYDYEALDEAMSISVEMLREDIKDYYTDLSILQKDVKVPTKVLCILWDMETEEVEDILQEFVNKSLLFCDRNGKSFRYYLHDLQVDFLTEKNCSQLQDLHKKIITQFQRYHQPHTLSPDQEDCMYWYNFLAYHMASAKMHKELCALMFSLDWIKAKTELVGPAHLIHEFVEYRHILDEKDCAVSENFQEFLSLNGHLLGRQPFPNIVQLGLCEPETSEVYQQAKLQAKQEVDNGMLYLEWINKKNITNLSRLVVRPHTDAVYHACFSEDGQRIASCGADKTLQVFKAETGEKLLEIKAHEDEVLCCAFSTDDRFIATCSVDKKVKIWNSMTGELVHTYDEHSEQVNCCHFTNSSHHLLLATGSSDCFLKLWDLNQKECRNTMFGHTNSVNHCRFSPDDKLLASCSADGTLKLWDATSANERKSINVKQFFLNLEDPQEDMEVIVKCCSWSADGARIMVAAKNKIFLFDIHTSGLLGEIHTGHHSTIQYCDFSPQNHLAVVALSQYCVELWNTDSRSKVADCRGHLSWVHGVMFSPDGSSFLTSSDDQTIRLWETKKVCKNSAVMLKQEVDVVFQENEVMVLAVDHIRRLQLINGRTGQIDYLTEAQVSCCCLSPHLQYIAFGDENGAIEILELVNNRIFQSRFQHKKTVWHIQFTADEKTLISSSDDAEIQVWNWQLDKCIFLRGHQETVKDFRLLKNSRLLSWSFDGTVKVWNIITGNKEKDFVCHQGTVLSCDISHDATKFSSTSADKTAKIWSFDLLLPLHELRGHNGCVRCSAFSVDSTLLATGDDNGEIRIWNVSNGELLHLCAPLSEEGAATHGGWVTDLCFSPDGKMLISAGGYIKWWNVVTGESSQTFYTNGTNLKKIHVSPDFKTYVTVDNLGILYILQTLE
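Material: reconstituted apoptosome with Apaf-1, cytochrome c, caspase-9, procaspase-3, dATP / Buffer or medium: pH 7.5 Hepes buffer with CHAPS, BSA, DTT / Also added: cytochrome c with DEVD-Rh110 / Schedule: compound with Apaf-1, dATP, procaspase-3 30 min, then 50 min reaction, room temperature / Technique: rhodamine 110 fluorescence at Ex 480/Em 540 nm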
Rin1 Abl inh: inhibitors of Rin1-Abl protein binding, primary screen, biochemical, TR-FRET | Tyrosine-protein kinase ABL1 (Homo sapiens) + Ras and Rab interactor 1 (Homo sapiens), … | inhibition, % at 7.35 µM | 360,000 compounds, 0.4% hits | AID 588664, 2011; in the data active = inhibition above about 5%, passing the limit was not always enough
UBC13 polyUb: UBC13 polyubiquitin chain formation inhibitors, primary screen, biochemical, TR-FRET, uHTS | Ubiquitin-conjugating enzyme E2 N (Homo sapiens), P61088 | inhibition, % at 20 µM | 330,000 compounds, 0.47% hits; in the data active = inhibition above about 45%, passing the limit was not always enough; inconclusive = no clear call, values can overlap the other calls
PAD4 inh: human PAD4 inhibitors, primary screen, biochemical, fluorescence polarization, 1536-well format. Protein-arginine deiminase type-4 (Homo sapiens), Q9UM07. inhibition, % at 6.36 µM. AID 485272, 2010. recombinant PAD4, RCA probe fluorescence polarization. 330,000 compounds, 0.41% hits;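 active = percent inhibition above a cutoff equal to the mean of all tested compounds plus 3 SD, cut at about 15% in these data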
UBC9 SUMO inh: inhibitors of in vitro SUMOylation cascade, primary screen, biochemical, HTRF, uHTS. SUMO-conjugating enzyme UBC9 (Homo sapiens), P63279. HTRF SUMOylation assay, SAE1/SAE2 + UBC9. inhibition, % at 35 µM. 290,000 compounds, 0.36% hits; in the data active = inhibition above about 50%, passing the limit was not always enough; inconclusive = no clear call, values can overlap the other calls
Each line names hits and unclear results; the compound was inactive in the other large screens. Only some compounds are listed: those with a hit (about 2.2% of all), similar ones and a draw of the others.

CN1CCC2(CC1)C(C#N)=C(N)NC(S)=C2C#N	UBC9 SUMO inh 57
Cc1ccccc1N1C(=O)NC(=O)/C(=C\c2ccc3c(c2)CCCN3Cc2ccccc2)C1=O	none
CN1C[C@H](CO)C=C2c3cccc4[nH]cc(c34)C[C@H]21	UBC9 SUMO inh 65
Cc1cnc(NC(=O)CN2CCCCC2)s1	none
N=C1c2ccccc2CN1NC(=O)c1ccco1	none (no result: GSTO1 inh, UBC9 SUMO inh)
CC(OC(=O)c1cn(C)c2ccccc12)C(=O)N1CCCC1 (configuration not stated)	none (no result: GSTO1 inh, UBC9 SUMO inh)
O=C1NC(=O)C(=Cc2ccc(Oc3ccc([N+](=O)[O-])cc3)cc2)C(=O)N1	GSTO1 inh 49, Apaf-1 inh 43
C1CCC(NC2CCCCC2)CC1	none (no result: GSTO1 inh, UBC9 SUMO inh)
Nc1c(C(=O)NCc2ccco2)c2nc3ccccc3nc2n1CCN1CCOCC1	Apaf-1 inh 44
COC(=O)C1=C(c2ccc(-c3ccccc3)c(F)c2)C[C@@H]2CC[C@H]1N2C(=O)NC1CCCCC1	none (no result: GSTO1 inh, UBC9 SUMO inh)
C[C@]12CCC3C(CC[C@H]4C[C@@H](O)CC[C@]34C)C1C[C@@H](Br)[C@@H]2O (some centres not stated)	none (no result: GSTO1 inh, Rin1 Abl inh, UBC9 SUMO inh)
c1ccc(-c2nnc(C3CC(c4cccnc4)=NO3)o2)cc1 (configuration not stated)	none
Nc1nc(N)c2cnnn2n1	none (no result: GSTO1 inh, Apaf-1 inh, UBC13 polyUb, PAD4 inh, UBC9 SUMO inh)
CC(C)[C@@]1(NC(=O)[C@@H]2C[C@@H]3c4cccc5[nH]cc(c45)C[C@H]3N(C)C2)O[C@@]2(O)[C@@H]3CCCN3C(=O)[C@H](Cc3ccccc3)N2C1=O	none
O=C(Nc1ccc2ccccc2c1)c1nn(C23CC4CC(CC(C4)C2)C3)cc1Br	none
COc1ccc(CCNC(=O)c2c(N)n(CCN3CCOCC3)c3nc4ccccc4nc23)cc1OC	none
O=C(c1cccn2c(=O)c3cc(Br)ccc3nc12)N1CCC2(CC1)OCCO2	none
COc1ccccc1N1C(=O)NC(=O)/C(=C/c2ccc([N+](=O)[O-])s2)C1=O	GSTO1 inh 42 (no result: Rin1 Abl inh)
C[C@]12CC[C@H](O)C[C@H]1CC[C@@H]1[C@@H]2CC[C@]2(C)C(=O)CC[C@@H]12	none (no result: GSTO1 inh, UBC9 SUMO inh)
Clc1ccc(C[n+]2c(-c3ccccc3)cc(-c3ccccc3)cc2-c2ccccc2)cc1	Apaf-1 inh 52, UBC13 polyUb 47 (no result: UBC9 SUMO inh)
CCOc1ccc(-n2c(O)c(C=Nc3ccc(N(CC)CC)cc3)c(=O)[nH]c2=O)cc1	none
Cc1ccc(N2C(=O)/C(=C/c3ccc(CN(CCC#N)S(C)(=O)=O)o3)C(=O)NC2=S)cc1	Rin1 Abl inh 5.2
CC(C)C[C@H]1C(=O)N2CCCC2[C@]2(O)O[C@](NC(=O)[C@@H]3C=C4c5cccc6[nH]cc(c56)CC4N(C)C3)(C(C)C)C(=O)N12 (some centres not stated)	GSTO1 inh 48, Apaf-1 inh 87, PAD4 inh 18
O=S(=O)(c1ccc(Cl)cc1)N1CC1c1ccccc1 (configuration not stated)	GSTO1 inh 35
CN(C)C(=O)Oc1ccc(Br)c2ccccc12	none
Cc1cc(C(=O)C[N+]23CCN(CC2)CC3)c(C)n1-c1ccc(Br)cc1	none
COc1cccc(N2C(=O)NC(=O)/C(=C/c3ccc4c(c3)Cc3ccccc3-4)C2=O)c1	none
CCC(=O)Nc1ccc(Cl)c(Cl)c1	none (no result: GSTO1 inh, Apaf-1 inh, UBC13 polyUb, PAD4 inh, UBC9 SUMO inh)
C=CCn1c(O)c(N=Nc2c(C)n(C)n(-c3ccccc3)c2=O)c(=O)[nH]c1=S	GSTO1 inh 36
CN(C)[C@@H]1C(=O)C(C(N)=O)=C(O)[C@@]2(O)C(=O)C3=C(O)c4c(O)ccc(Cl)c4[C@@](C)(O)[C@H]3C[C@@H]12	GSTO1 inh 45 (no result: Apaf-1 inh, UBC13 polyUb)
O=C(c1cccn2c(=O)c3ccc(Cl)cc3nc12)N1CCC2(CC1)OCCO2	UBC9 SUMO inh 58
O=C1NC(=S)NC(=O)C1=Cc1ccc2c(c1)CCN2CCCCl	GSTO1 inh 51
NC(Cc1cc(O)c(O)cc1O)C(=O)O (configuration not stated)	GSTO1 inh 72, Apaf-1 inh 84, UBC13 polyUb inconclusive (no result: Rin1 Abl inh, UBC9 SUMO inh)
O=C1NC(=S)N(Cc2ccco2)C(=O)/C1=C\c1cccs1	UBC9 SUMO inh 94 (no result: GSTO1 inh, Apaf-1 inh, Rin1 Abl inh, UBC13 polyUb, PAD4 inh)
CC(Cc1ccccc1)NC(=O)/C=C/c1ccc(Cl)cc1 (configuration not stated)	none
CCN(CC)c1ccc(/C=C/[N+](=O)[O-])cc1	GSTO1 inh 36
CC(C)c1cc(Br)c(NC(=O)Nc2cccnc2)c(Br)c1	none
COC(=O)C1=C(c2cccc(OCc3ccccc3)c2)C[C@@H]2CC[C@H]1N2C(=O)NCc1ccccc1C(F)(F)F	none (no result: GSTO1 inh, UBC9 SUMO inh)
CN(C)[C@@H]1C(=O)C(C(N)=O)=C(O)[C@@]2(O)C(=O)C3=C(O)c4c(O)cccc4[C@@](C)(O)C3C[C@@H]12 (some centres not stated)	GSTO1 inh 72 (no result: UBC9 SUMO inh)
CCOCC1(CCc2ccccc2)C(=O)NC(=S)NC1=O	none (no result: GSTO1 inh, Apaf-1 inh, UBC13 polyUb, PAD4 inh, UBC9 SUMO inh)
COc1ccc(N2C(=O)NC(=O)/C(=C/c3ccc([N+](=O)[O-])s3)C2=O)cc1	UBC9 SUMO inh 51
O=C(O)c1cc[c]([Hg][Cl])cc1	PAD4 inh 22 (no result: UBC9 SUMO inh)
COC(=O)C1C(O)C(C)C(O)C(C)/C=C\C=C(/C)C(=O)Nc2c(C)c(OC(C)=O)c3c(c2O)C(=O)C(C)=C2OCOC(=C23)/C(C)=C/C(C)(O)C(O)C(C)C1O (configuration not stated)	GSTO1 inh 69
CCCCCCn1c(N)c(C(=O)NCCN2CCOCC2)c2nc3ccccc3nc21	Apaf-1 inh 52
CCC1(OC(=O)CN)C(=O)OCc2c1cc1n(c2=O)Cc2cc3ccccc3nc2-1 (configuration not stated)	UBC9 SUMO inh 57 (no result: Apaf-1 inh, UBC13 polyUb)
CC(C)n1c(O)c(C=NCc2ccccc2)c(=O)[nH]c1=S	none
CN1C(=O)/C(=C/c2cccn2-c2ccc3ccccc3c2)C(=O)NC1=S	GSTO1 inh 55
Cc1ccsc1C(=O)C1CCCN(Cc2ccc(-n3cccn3)cc2)C1 (configuration not stated)	UBC9 SUMO inh 65
CC(C)[C@@]1(NC(=O)[C@@H]2C=C3c4cccc5[nH]cc(c45)C[C@H]3N(C)C2)O[C@@]2(O)[C@@H]3CCCN3C(=O)[C@H](Cc3ccccc3)N2C1=O	none (no result: GSTO1 inh, Apaf-1 inh, Rin1 Abl inh, UBC13 polyUb, PAD4 inh)
O=C1NC(=O)N(Cc2ccc(F)cc2)C(=O)/C1=C\c1ccc([N+](=O)[O-])s1	UBC9 SUMO inh 63
CCCCn1c(N)c(C(=O)OCCOC)c2nc3ccccc3nc21	UBC9 SUMO inh 67
CC(=O)c1cn(CC(=O)NCCc2c[nH]c3ccccc23)c2ccccc12	none
CCC(=O)OC1(Cc2ccc(CC)cc2)CC(C)N(C)CC1C (configuration not stated)	none
CCCNS(=O)(=O)c1ccc(OCC(=O)N2CCN(Cc3ccc4c(c3)OCO4)CC2)c(C)c1	none (no result: UBC9 SUMO inh)
C/C(=N\Nc1cccc2ccccc12)c1c(O)n(Cc2ccccc2)c(=O)[nH]c1=O	UBC9 SUMO inh 52
